Experimental data taken from ChEMBL document CHEMBL4020752, “Synthesis and biological activity of new phthalimides as potential anti-inflammatory agents” (Bioorg Med Chem, 2017).
≈ marks a conversion by molar mass, not a printed value. Calls of active or inactive are those of the source. The rule behind the calls is not given here.

Assays:
RAW264.7 [1] = assay: Anti-inflammatory activity in mouse RAW264.7 cells assessed as inhibition of LPS-induced NO production by measuring […] level at 20 ug/ml after 22 hrs by Griess assay (reference value: 25.31 uM); assay type: functional
How it was run: (§1)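 RAW 264.7 cells seeded at 2×10^5/well, grown 24 h at 37 °C in 5% CO2, washed twice with PBS, given fresh medium, then exposed to LPS 1 µg/mL with or without test compound for 22 h. Nitrite in the medium read by Griess reagent at 540 nm against a sodium nitrite standard curve. IC50 obtained by nonlinear regression of % inhibition vs concentration. Means ± SD of three independent experiments.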

RAW264.7 [2] = assay: Anti-inflammatory activity in mouse RAW264.7 cells assessed as inhibition of LPS-induced NO production by measuring remaining NO level at 20 ug/ml after 22 hrs by Griess assay relative to control; assay type: functional; how it was run: as §1
RAW264.7 [3] = assay: Anti-inflammatory activity in mouse RAW264.7 cells assessed as inhibition of LPS-induced NO production by measuring remaining NO level at 50 uM after 22 hrs by Griess assay relative to control; assay type: functional; how it was run: as §1
RAW264.7 [4] = assay: Anti-inflammatory activity in mouse RAW264.7 cells assessed as inhibition of LPS-induced NO production by measuring […] level at 50 uM after 22 hrs by Griess assay (reference value: 25.31 uM); assay type: functional; how it was run: as §1
RAW264.7 [5] = assay: Anti-inflammatory activity in mouse RAW264.7 cells assessed as inhibition of LPS-induced NO production at 50 uM after 22 hrs by Griess assay relative to control; assay type: functional; settings: RAW264.7, 22 h; how it was run: as §1
RAW264.7 [6] = assay: Downregulation of LPS-stimulated iNOS mRNA expression level in mouse RAW264.7 cells preincubated for 30 mins followed by LPS stimulation for 4 hrs by RT-PCR method; assay type: functional, cell-based
RAW264.7 [7] = assay: Downregulation of IKKbeta level in LPS-stimulated mouse RAW264.7 cells up to 20 ug/ml preincubated with cells followed by LPS stimulation for 16 hrs by Western blot analysis; assay type: functional, cell-based
How it was run: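 RAW 264.7 cells pretreated with a range of compound concentrations, then stimulated with LPS 1 µg/mL for 16 h. IKK protein analysed by western blotting.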

Mus musculus [8] = species: Mus musculus; assay: Inhibition of NF-kB transcriptional activity in LPS-stimulated mouse RAW264.7 cells up to 20 ug/ml preincubated for 2 hrs followed by LPS stimulation for 16 hrs by SEAP reporter gene assay
How it was run: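 RAW-SEAP cells cultured 24 h, pretreated with compound for 2 h, then given LPS 1 µg/mL for 16 h. Supernatants heated at 65 °C for 5 min and reacted with buffer (2 M diethanolamine, 1 mM MgCl2, 500 µM MUP) in the dark at 37 °C for 1 h. Fluorescence read at ex 360/em 449 nm, normalized to protein, expressed relative to vehicle control without LPS.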

RAW264.7 [9] = assay: Upregulation of HO-1 protein level in LPS-stimulated mouse RAW264.7 cells at 20 ug/ml preincubated for 30 mins followed by LPS stimulation for 16 hrs by Western blot method; assay type: functional, cell-based
How it was run: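 RAW 264.7 cells pretreated with compound for 30 min, then stimulated with LPS 1 µg/mL for 16 h. HO-1 protein measured by western blotting.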

RAW264.7 [10] = assay: Downregulation of LPS-stimulated IL-1beta protein expression level in mouse RAW264.7 cells up to 20 ug/ml preincubated for 30 mins followed by LPS stimulation for 4 hrs by Western blot analysis; assay type: functional, cell-based
How it was run: (§2)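 RAW 264.7 cells pretreated with a range of compound concentrations for 30 min, then stimulated with LPS 1 µg/mL for 4 h. Total protein extracted and cytokine levels analysed by western blotting.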

[11] = Cytotoxicity against mouse RAW264.7 cells assessed as survival at 40 ug/ml after 22 hrs by MTT assay relative to control; assay type: cell-based; settings: read-out: Survival
How it was run: (§3)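 RAW 264.7 cells were grown in DMEM with 10% heat-inactivated FBS at 37 °C and 5% CO₂, then plated at 2×10^5 per well for 24 h. After washing, cells received 1 µg/mL LPS with or without compound (up to 40 µg/mL) for 22 h. After the Griess read, MTT (final 500 µg/mL) was added for 3 h at 37 °C. Formazan was dissolved in DMSO and read at 570 nm, giving % survival versus control.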

Mus musculus [12] = species: Mus musculus; assay: Inhibition of IkB kinase in LPS-stimulated mouse RAW264.7 cells assessed as reduction in IkB-alpha phosphorylation up to 20 ug/ml preincubated with cells followed by LPS stimulation for 30 mins by Western blot analysis
How it was run: (§4)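 Pretreatment with a range of compound concentrations for 30 min, then LPS 1 µg/mL for 30 min. IκBα, phospho-protein and related protein levels analysed by western blot.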

[13] = molecular target: T1, Interferon regulatory factor 3 (Mus musculus) (UniProt P70671); assay: Inhibition of LPS-stimulated IRF-3 phosphorylation at Ser-396 residue in mouse RAW264.7 cells up to 20 ug/ml preincubated for 30 mins followed by LPS stimulation for 30 mins by Western blot analysis; assay type: cell-based; how it was run: as §4
T1 sequence (whole entry): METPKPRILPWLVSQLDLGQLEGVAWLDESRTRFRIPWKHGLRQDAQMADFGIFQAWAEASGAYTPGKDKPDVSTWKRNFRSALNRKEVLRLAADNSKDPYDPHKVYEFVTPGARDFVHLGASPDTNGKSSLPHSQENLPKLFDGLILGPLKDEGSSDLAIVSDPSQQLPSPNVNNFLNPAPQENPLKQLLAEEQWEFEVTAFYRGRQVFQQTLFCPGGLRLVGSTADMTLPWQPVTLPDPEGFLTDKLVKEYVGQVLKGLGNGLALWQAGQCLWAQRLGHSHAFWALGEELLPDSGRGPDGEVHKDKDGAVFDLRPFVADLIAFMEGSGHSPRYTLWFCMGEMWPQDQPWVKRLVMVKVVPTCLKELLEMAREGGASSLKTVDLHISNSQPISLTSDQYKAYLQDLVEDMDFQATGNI

RAW264.7 [14] = assay: Downregulation of LPS-stimulated IL-1beta mRNA expression level in mouse RAW264.7 cells preincubated for 30 mins followed by LPS stimulation for 4 hrs by RT-PCR method; assay type: functional, cell-based
How it was run: (§5)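 Cells pretreated with compound for 30 min, then stimulated with LPS 1 µg/mL for 4 h. Total RNA extracted and cytokine mRNA measured by real-time PCR. Means ± SD of triplicate tests.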

RAW264.7 [15] = assay: Downregulation of LPS-stimulated iNOS protein expression level in mouse RAW264.7 cells preincubated for 30 mins followed by LPS stimulation for 16 hrs by Western blot analysis; assay type: functional, cell-based
How it was run: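 Cells pretreated with a range of compound concentrations for 30 min, then stimulated with LPS 1 µg/mL for 16 h. iNOS protein analysed by western blot.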

RAW264.7 [16] = assay: Anti-inflammatory activity in mouse RAW264.7 cells assessed as inhibition of LPS-induced NO production after 22 hrs by Griess assay; assay type: functional, cell-based; how it was run: as §1
RAW264.7 [17] = assay: Downregulation of IkB-alpha level in LPS-stimulated mouse RAW264.7 cells up to 20 ug/ml preincubated with cells followed by LPS stimulation for 30 mins by Western blot analysis; assay type: functional, cell-based; how it was run: as §4
[18] = Cytotoxicity against mouse RAW264.7 cells assessed as survival up to 20 ug/ml after 22 hrs by MTT assay relative to control; assay type: cell-based; settings: read-out: Survival; how it was run: as §3
RAW264.7 [19] = assay: Downregulation of LPS-stimulated TNF-alpha protein expression level in mouse RAW264.7 cells up to 20 ug/ml preincubated for 30 mins followed by LPS stimulation for 4 hrs by Western blot analysis; assay type: functional, cell-based; how it was run: as §2
RAW264.7 [20] = assay: Downregulation of IFN-beta mRNA level in LPS-stimulated mouse RAW264.7 cells up to 20 ug/ml preincubated with cells followed by LPS stimulation for 4 hrs by RT-PCR method; assay type: functional, cell-based; how it was run: as §5

SMILES | Activity (RAW264.7 [1]) | Activity (RAW264.7 [2]) | also measured
CCCCN1C(=O)c2cc(O)cc(O)c2C1=O | 18.24 µM | 73.4% | 
O=C1c2cc(O)cc(O)c2C(=O)N1Cc1ccc(Br)cc1 | 8.04 µM | 32.4% | 
O=C1c2cc(O)cc(O)c2C(=O)N1Cc1ccccc1Br | 9.65 µM | 38.8% | 
CCCCCCCN1C(=O)c2cc(OC)cc(OC)c2C1=O | 20.99 µM | 84.5% | 
CCN1C(=O)c2cc(OC)cc(OC)c2C1=O | 10.81 µM | 43.5% | 
CCC(=O)OCCN1C(=O)c2cc(OC)cc(OC)c2C1=O | 25.31 µM | 101.9% | 
COc1cc(OC)c2c(c1)C(=O)N(Cc1cccc(F)c1)C2=O | 18.65 µM | 75.1% | 
CCCN1C(=O)c2cc(O)cc(O)c2C1=O | 20.71 µM | 83.3% | 
COc1cc(OC)c2c(c1)C(=O)N(CCO)C2=O | 24.8 µM | 99.8% | 
COc1cc(OC)c2c(c1)C(=O)N(Cc1ccccc1F)C2=O | 18.87 µM | 75.9% | 
CC1CCN=C(N)S1.Cl (centres undefined) |  |  | Activity (RAW264.7 [3]): 2%; Activity (RAW264.7 [4]): 0.5 µM; inhibition at 50 µM (RAW264.7 [5]): 98%
CCCCCN1C(=O)c2cc(O)cc(O)c2C1=O | 11.3 µM | 45.5% | 
COc1cc(OC)c2c(c1)C(=O)N(Cc1ccc(Br)cc1)C2=O | 20.16 µM | 81.1% | 
COc1cc(OC)c2c(c1)C(=O)N(CC(C)C)C2=O | 21.45 µM | 86.3% | 
CCCCCN1C(=O)c2cc(OC)cc(OC)c2C1=O | 18.6 µM | 74.8% | 
CCCCN1C(=O)c2cc(OC)cc(OC)c2C1=O | 19.7 µM | 79.3% | 

SMILES | Activity (RAW264.7 [1]) | Activity (RAW264.7 [2]) | also measured
COc1cc(OC)c2c(c1)C(=O)N(Cc1ccccc1Br)C2=O | 20.79 µM | 83.7% | 
O=C1c2cc(O)cc(O)c2C(=O)N1Cc1cccc(F)c1 | 10.46 µM | 42.1% | 
COc1cc(OC)c2c(c1)C(=O)N(CCOC(=O)CCl)C2=O | 12.14 µM | 48.9% | 
COc1cc(OC)c2c(c1)C(=O)N(CCOC(C)=O)C2=O | 24.13 µM | 97.1% | 
CCN1C(=O)c2cc(O)cc(O)c2C1=O | 21.12 µM | 85% | 
COc1cc(OC)c2c(c1)C(=O)N(C(C)C)C2=O | 24.34 µM | 97.9% | 
CCCCCCN1C(=O)c2cc(OC)cc(OC)c2C1=O | 23.01 µM | 92.6% | 
CC(C)N1C(=O)c2cc(O)cc(O)c2C1=O | 20.47 µM | 82.4% | 
CC(C)CN1C(=O)c2cc(O)cc(O)c2C1=O | 21.07 µM | 84.8% | 
CCCCCCN1C(=O)c2cc(O)cc(O)c2C1=O | 1.98 µM | 8% | 
O=C1c2cc(O)cc(O)c2C(=O)N1Cc1ccccc1F | 11.76 µM | 47.3% | 
CCCN1C(=O)c2cc(OC)cc(OC)c2C1=O | 23.24 µM | 93.5% | 
Cc1cccc(CN2C(=O)c3cc(O)cc(O)c3C2=O)c1 | 10.36 µM | 41.7% | 
CCCCCCCN1C(=O)c2cc(O)cc(O)c2C1=O | 0.72 µM | 2.9% | Activity (RAW264.7 [6]): Dose-dependent effect; Activity (RAW264.7 [7]): Active; inhibition (Mus musculus [8]): Active; Activity (RAW264.7 [9]): Active; Activity (RAW264.7 [10]): Active; viability at 22 h, 40 ug/ml [11]: 17%; inhibition (Mus musculus [12]): Active; inhibition [13]: Active; Activity (RAW264.7 [14]): Dose-dependent effect; Activity (RAW264.7 [15]): Dose-dependent effect; inhibition (RAW264.7 [16]): Dose-dependent effect; IC50 (RAW264.7 [16]; RAW264.7, 22 h): 8.7 µg/mL (≈ 31.4 µM); Activity (RAW264.7 [17]): Active; viability at 22 h [18]: > 95%; Activity (RAW264.7 [19]): Active; Activity (RAW264.7 [20]): Active
COc1cc(OC)c2c(c1)C(=O)N(Cc1cccc(C)c1)C2=O | 18.43 µM | 74.2% | 
